Here are results for 31 compounds from ChEMBL document CHEMBL1148253, “Structure-activity requirements for the antiproliferative effect of troglitazone derivatives mediated by depletion of intracellular calcium” (Bioorg Med Chem Lett, 2004).

pIC50: −log10 of the molar value. The source made the active and inactive calls. The calls are words filed in the database; no cut-off is given here.

The nature of data set [1]: Partition coefficient (logP). It is filed as physicochemical. The conditions noted are these: octanol/water.
For data set [2], the system named is PC-12. Nature of the data set: Phosphorylation of eukaryotic initiation factor 2 alpha (eIF2alpha) in PC12 cells, + = Phosphorylation. It is filed as functional, cell-based. The note with it: Rattus norvegicus. The method, boiled down: (§1)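 Cells treated with drug at 15 μM for 2 h. Extracts western blotted with anti-phospho-Ser51 eIF2α antibody. Tro is the positive control and DMSO the negative control. Scored +, ± or −.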

Data set [3] deals with PC-12. Nature of the data set: Concentration required for 50% inhibition of cell proliferation in PC12 cells using sulforhodamine B assay. It is filed as functional, cell-based. The note with it: Rattus norvegicus. The gist of the method:
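Sulforhodamine B proliferation assay; cells exposed to drug for 5 days across 0.5 to 100 μM. IC50 is the concentration giving 50% inhibition of proliferation.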

Data set [4] has as its system PC-12. The data set is described as follows: Tested for the intracellular Ca+2 release in PC12 cells; + = Release. It is filed as functional, cell-based. The note with it: Rattus norvegicus. The method, boiled down: (§2)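 Fluo-4-loaded cells treated with drug at 80 μM for 10 min and monitored for Ca2+ release from intracellular stores. Clotrimazole is the positive control. Scored +, ± or −.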

The subject of data set [5] is PC-12. Nature of the data set: Tested for the intracellular Ca+2 release in PC12 cells; - = No release. Type of data set: functional, cell-based. The conditions noted are these: Rattus norvegicus. The method, boiled down: as §2
In data set [6] the test system is PC-12. The data set is described as follows: Phosphorylation of eukaryotic initiation factor 2 alpha (eIF2alpha) in PC12 cells, - = No phosphorylation. Type of data set: functional, cell-based. The conditions noted are these: Rattus norvegicus. The gist of the method:
as §1

For data set [7], the system named is PC-12. Nature of the data set: Phosphorylation of eukaryotic initiation factor 2 alpha (eIF2alpha) in PC12 cells, +/- = Insignificant phosphorylation. The note with it: Rattus norvegicus. It is filed as functional, cell-based. The method, boiled down: as §1
Data set [8] deals with PC-12. Nature of the data set: Tested for the intracellular Ca+2 release in PC12 cells; +/- = Insignificant release. Type of data set: functional, cell-based. The conditions noted are these: Rattus norvegicus. The gist of the method:
as §2

On to `CCC(C)(C)Oc1ccc(CC2SC(=O)NC2=O)cc1` (stereo unspecified), for which the logP in data set [1] (read-out: logP) came to 3.76. The Activity result in the data set on PC-12 [2] and in the data set on PC-12 [4] was “Phosphorylation” each time. The pIC50 with PC-12 [3] was 4.64.

Take `COc1ccc(/C=C2\SC(=O)NC2=O)cc1`: the logP in data set [1] (read-out: logP) amounted to 1.63. The Activity result in the data set on PC-12 [5] and in the data set with PC-12 [6] was “Not toxic” throughout. In addition, the pIC50 in the data set on PC-12 [3] was 4.64.

Consider `Cc1c(C)c2c(c(C)c1O)CCC(C)(COc1ccc(CC3SC(=O)NC3=O)cc1)O2` (stereo unspecified) [TROGLITAZONE], for which, in data set [1] (read-out: logP), the logP was determined as 4.46. Also, the outcome with PC-12 [2] and in the data set with PC-12 [4] was Active. The pIC50 with PC-12 [3] was 4.82.

Regarding `O=C1NC(=O)C(Cc2ccc(OCc3ccccc3)cc2)S1` (stereo unspecified), the logP in data set [1] (read-out: logP) came to 3.67. Besides, the Activity result in the data set with PC-12 [5] and in the data set with PC-12 [6] was “Not toxic” in each case. In addition, in the data set on PC-12 [3], the pIC50 was less than 4.00.

Consider `O=C1N=C(O)S/C1=C\c1ccc(OCc2ccccc2)cc1`, for which the Activity entry with PC-12 [5] and in the data set on PC-12 [6] was “Not toxic” each time. In the data set on PC-12 [3], this compound gave a pIC50 of 4.82.

As to `O=C1NC(=O)/C(=C/c2ccc(OCC3CCC3)cc2)S1`, in data set [1] (read-out: logP), the logP turned out to be 2.54. In addition, the Activity result with PC-12 [2] and in the data set with PC-12 [4] was “Phosphorylation” throughout. The compound also gave a pIC50 with PC-12 [3] of 4.89.

For the compound `CCCOc1ccc(CC2SC(=O)NC2=O)cc1` (stereo unspecified), the logP in data set [1] (read-out: logP) worked out at 2.96. For the same compound, the Activity entry in the data set with PC-12 [5] is “Not toxic”; in the data set on PC-12 [7], “+/-”. The pIC50 with PC-12 [3] is 4.35.

Consider `O=C1NC(=O)C(Cc2ccc(OCC3CCC3)cc2)S1` (stereo unspecified), for which, in data set [1] (read-out: logP), the logP stood at 2.81. Further, the Activity result was “Not toxic” in the data set with PC-12 [6] and “Release” in the data set on PC-12 [4]. In addition, the pIC50 in the data set on PC-12 [3] was less than 4.00.

With `CC(C)COc1ccc(/C=C2\SC(=O)NC2=O)cc1`, the logP in data set [1] (read-out: logP) came out at 3.09. Besides, the Activity entry is “Not toxic” in the data set with PC-12 [5] and “+/-” with PC-12 [7]. Moreover, the pIC50 with PC-12 [3] is 4.80.

Consider `O=C1NC(=O)/C(=C/c2ccccc2)S1`, for which the logP in data set [1] (read-out: logP) worked out at 1.71. In addition, the Activity result in the data set on PC-12 [5] and in the data set with PC-12 [6] was “Not toxic” in each case. This compound also had a pIC50 in the data set with PC-12 [3] of less than 4.00.

Turning to `O=C1NC(=O)/C(=C/c2ccc(OCC3CC3)cc2)S1`, the logP in data set [1] (read-out: logP) was 1.99. Further, the values for the Activity entry in the data set on PC-12 [5] and with PC-12 [7] were “Not toxic” and “+/-”, respectively. Also, in the data set on PC-12 [3], the pIC50 is 4.64.

Take `O=C1NC(=O)C(Cc2ccc(O)cc2)S1` (stereo unspecified) [GLITAZONE]: the logP in data set [1] (read-out: logP) came to 1.32. For the same compound, the Activity result was “Not toxic” in the data set on PC-12 [5] and “+/-” in the data set with PC-12 [7]. Moreover, the pIC50 in the data set with PC-12 [3] is less than 4.00.

On to `O=C1NC(=O)C(Cc2ccc(OCC3CCCC3)cc2)S1` (stereo unspecified), for which the lipophilicity (logP) in data set [1] (read-out: logP) is 3.38. For the same compound, the Activity result in the data set on PC-12 [2] and with PC-12 [4] was “Phosphorylation” each time. The same compound showed a pIC50 in the data set on PC-12 [3] of 4.60.

For the compound `Cc1c(C)c2c(c(C)c1O)CCC(C)(COc1ccc(/C=C3/SC(=O)NC3=O)cc1)O2` (stereo unspecified), in data set [1] (read-out: logP), the logP worked out at 5.31. For the same compound, the Activity result in the data set on PC-12 [2] and in the data set on PC-12 [4] was “Phosphorylation” each time. Besides, in the data set on PC-12 [3], the pIC50 is 5.30.

Take `O=C1NC(=O)/C(=C/c2ccc(OCc3ccccc3)cc2)S1`: the logP in data set [1] (read-out: logP) worked out at 3.4.

Turning to `CC(C)COc1ccc(CC2SC(=O)NC2=O)cc1` (stereo unspecified), the logP in data set [1] (read-out: logP) was 3.36. The Activity entry in the data set with PC-12 [6] is “Not toxic”; in the data set on PC-12 [4], “Release”. This compound had a pIC50 in the data set on PC-12 [3] of 4.60.

Turning to `COc1ccc(CC2SC(=O)NC2=O)cc1` (stereo unspecified), the logP in data set [1] (read-out: logP) amounted to 1.91. For the same compound, the Activity entry with PC-12 [5] and with PC-12 [6] was “Not toxic” in each case. Also, the negative logarithm of the IC50 (pIC50) in the data set on PC-12 [3] is less than 4.00.

For `CCOc1ccc(CC2SC(=O)NC2=O)cc1` (stereo unspecified), the logP in data set [1] (read-out: logP) was found to be 2.43. Further, the figures for the Activity result in the data set with PC-12 [5] and with PC-12 [7] were “Not toxic” and “+/-”, respectively. In the data set with PC-12 [3], this compound had a pIC50 of less than 4.00.

Take `O=C1NC(=O)C(Cc2ccc(OCC3CCCCO3)cc2)S1` (stereo unspecified): in data set [1] (read-out: logP), the logP was found to be 2.29. The Activity result in the data set on PC-12 [5] and with PC-12 [6] was “Not toxic” throughout. The same compound showed a pIC50 with PC-12 [3] of less than 4.00.

Take `O=C1N=C(O)S/C1=C\c1ccc(OCC2CCCCC2)cc1`: the logP in data set [1] (read-out: logP) was 3.66. The Activity entry in the data set with PC-12 [2] and with PC-12 [4] was “Phosphorylation” each time. Moreover, in the data set with PC-12 [3], the pIC50 is 4.85.

As for `O=C1N=C(O)S/C1=C\c1ccc(OCC2CCCC2)cc1`, the Activity result in the data set on PC-12 [2] and in the data set with PC-12 [4] was “Phosphorylation” each time. This compound showed a pIC50 in the data set with PC-12 [3] of 5.00.

Consider `O=C1NC(=O)C(Cc2ccc(OCC3CCCCC3)cc2)S1` (stereo unspecified), for which the logP in data set [1] (read-out: logP) was found to be 3.94. The figures for the Activity result in the data set on PC-12 [7] and in the data set on PC-12 [4] were “+/-” and “Release”, respectively. Besides, the pIC50 in the data set with PC-12 [3] was 4.59.

On to `CC1(COc2ccc(CC3SC(=O)NC3=O)cc2)CCCCC1` (stereo unspecified) [CIGLITAZONE], for which the logP in data set [1] is on record as 5.07. For the same compound, the outcome in the data set with PC-12 [2] and with PC-12 [4] was Active. The compound further gave a pIC50 with PC-12 [3] of 4.70.

Turning to `O=C1NC(=O)C(Cc2ccc(OCC3CC3)cc2)S1` (stereo unspecified), in data set [1] (read-out: logP), the logP was 2.26. The Activity entry in the data set with PC-12 [5] and with PC-12 [6] was “Not toxic” each time. This compound showed a negative logarithm of the IC50 (pIC50) with PC-12 [3] of less than 4.00.

In the case of `O=C1NC(=O)/C(=C/c2ccc(OCC3CCCC3)cc2)S1`, the logP in data set [1] (read-out: logP) is 3.21.

In the case of `O=C1NC(=O)/C(=C/c2ccc(O)cc2)S1`, the logP in data set [1] (read-out: logP) worked out at 1.05. Also, the Activity entry in the data set on PC-12 [5] and in the data set with PC-12 [6] was “Not toxic” throughout. This compound had a pIC50 in the data set on PC-12 [3] of 4.70.

Regarding `O=C1N=C(O)S/C1=C\c1ccc(OCC2CCCCO2)cc1` (stereo unspecified), the logP in data set [1] (read-out: logP) came to 2.02. The Activity result with PC-12 [2] and with PC-12 [4] was “Phosphorylation” throughout. Also, the pIC50 in the data set with PC-12 [3] is 4.66.

For `CCCOc1ccc(/C=C2\SC(=O)NC2=O)cc1`, in data set [1] (read-out: logP), the logP came to 2.69. Further, the Activity entry in the data set with PC-12 [8] and in the data set with PC-12 [7] was “+/-” each time. The compound further had a pIC50 in the data set on PC-12 [3] of 5.15.

With `CCC(C)(C)Oc1ccc(/C=C2\SC(=O)NC2=O)cc1`, the logP in data set [1] (read-out: logP) was found to be 3.49. Also, the Activity entry with PC-12 [2] and in the data set with PC-12 [4] was “Phosphorylation” in each case. The compound further gave a pIC50 with PC-12 [3] of 4.82.

For the compound `CCOc1ccc(/C=C2\SC(=O)NC2=O)cc1`, the logP in data set [1] (read-out: logP) was 2.16. Also, the Activity entry with PC-12 [5] is “Not toxic”; in the data set on PC-12 [7], “+/-”. The same compound showed a pIC50 in the data set with PC-12 [3] of 4.57.

As to `O=C1NC(=O)C(Cc2ccccc2)S1` (stereo unspecified), the logP in data set [1] (read-out: logP) was 1.99. In addition, the Activity entry in the data set with PC-12 [5] and in the data set with PC-12 [6] was “Not toxic” in each case. The same compound had a pIC50 in the data set with PC-12 [3] of less than 4.00.
